Experimental data of several laboratories.
Each line is one published result; the experiments were not run side by side.
Target: Protein kinase C epsilon type (PRKCE, Homo sapiens, UniProt Q02156)
Residues used in one study (Q02156 1-737): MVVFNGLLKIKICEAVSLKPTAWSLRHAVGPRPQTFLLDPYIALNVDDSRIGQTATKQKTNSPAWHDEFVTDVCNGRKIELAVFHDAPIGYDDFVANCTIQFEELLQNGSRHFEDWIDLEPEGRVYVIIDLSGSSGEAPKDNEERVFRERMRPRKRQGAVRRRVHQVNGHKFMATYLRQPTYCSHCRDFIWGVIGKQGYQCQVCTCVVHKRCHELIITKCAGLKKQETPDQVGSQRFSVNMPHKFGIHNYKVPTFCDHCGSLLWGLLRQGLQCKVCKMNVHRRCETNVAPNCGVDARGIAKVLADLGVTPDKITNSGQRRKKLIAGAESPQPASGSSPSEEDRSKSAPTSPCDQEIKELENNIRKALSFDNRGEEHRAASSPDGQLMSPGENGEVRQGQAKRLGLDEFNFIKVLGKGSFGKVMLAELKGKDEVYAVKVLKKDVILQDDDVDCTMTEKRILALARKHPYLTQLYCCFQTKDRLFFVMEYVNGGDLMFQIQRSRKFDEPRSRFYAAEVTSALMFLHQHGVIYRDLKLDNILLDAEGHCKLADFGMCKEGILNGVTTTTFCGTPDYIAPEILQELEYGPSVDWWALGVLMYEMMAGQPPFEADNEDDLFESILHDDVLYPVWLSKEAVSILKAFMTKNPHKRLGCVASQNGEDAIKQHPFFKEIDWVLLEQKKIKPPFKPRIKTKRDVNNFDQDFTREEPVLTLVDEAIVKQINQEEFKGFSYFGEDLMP

Nc1ncc2c(n1)-c1c([nH]c3ccc(C#CC4CC4)cc13)CCCC2
remaining binding (binding; competition with immobilised ligand; 1 µM): 98%

CN(CCCC(F)(F)F)c1nccc(-c2cnn3ncccc23)n1
remaining binding (binding; 1 µM): 82%

Cc1cnc(Nc2ccc(C(=O)N3CCC(N4CCCC4)CC3)cc2)nc1-c1cc2ccccc2s1
remaining binding (binding; competition with immobilised ligand; 1 µM): 26%

COc1ccnn2ncc(-c3ccnc(N(C)C)n3)c12
remaining binding (binding; 1 µM): 100%

C[C@@H]1CN(c2ccc3ncc(-c4ccc5[nH]nc(C6CC6)c5c4)n3n2)C[C@H](C)O1
remaining binding (binding; competition with immobilised ligand; 0.5 µM): 64%

O=C(N[C@H]1CCCCC/C=C\C2C[C@@]2(C(=O)O)NC(=O)[C@@H]2C[C@@H](Oc3ccncc3)CN2C1=O)OC1CCCC1 (some centres unmarked)
remaining binding (cell-free assay; competition with immobilised ligand; 1 µM): 100%

O=C(NCCCN1CCOCC1)c1ccc(Nc2ncc(Cl)c(-c3ccc(Cl)s3)n2)cc1
remaining binding (binding; competition with immobilised ligand; 1 µM): 67%

C[C@H]1CCN(c2nccc(-c3cnn4ncccc34)n2)C1
remaining binding (binding; 1 µM): 100%

CC(C)(C)c1ccc(-c2nc(CBr)nn2-c2cccc(O)c2)cc1
remaining binding (cell-free assay; competition with immobilised ligand; 10 µM): 73%

O=C(Nc1ccc(Oc2ccc(F)cc2)cc1)N1CCc2ncccc2[C@H]1c1ccc(F)cc1
remaining binding (cell-free assay; competition with immobilised ligand; 1 µM): 100%

CN(C)c1ncc(F)c(-c2cnn3ncccc23)n1
remaining binding (binding; 1 µM): 95%

CS(=O)(=O)N1CCCC(NC(=O)[C@H](CCC2CCCCC2)NC(=O)c2ccc(CNc3ncnc4c3nnn4-c3ccccc3)cc2)C1 (some centres unmarked)
remaining binding (cell-free assay; competition with immobilised ligand; 0.1 µM): 63%

COc1cnc(Nc2cccc(S(N)(=O)=O)c2)nc1N1CCN(c2ccccc2)CC1
remaining binding (binding; competition with immobilised ligand; 1 µM): 100%

COCCOc1nc(-c2ccc(Cl)nc2)nc2c1CN(C(=O)c1ncn3ccccc13)CC2
remaining binding (cell-free assay; competition with immobilised ligand; 0.1 µM): 89%

COc1ncc2cc3ccccc3nc2c1C#N
remaining binding (cell-free assay; competition with immobilised ligand; 5 µM): 89%

COc1cc(-c2cn(C3CCc4ccccc4N(CC(F)(F)F)C3=O)nn2)ccc1-n1ccc(C)n1 (centres unmarked)
remaining binding (cell-free assay; competition with immobilised ligand; 1 µM): 100%

c1cncc(-c2cccc(Nc3nccc(NC4CCCCC4)n3)c2)c1
remaining binding (binding; competition with immobilised ligand; 10 µM): 46%
